Test results taken from the M2OR odorant receptor database.

Experiments:
Settings in all cases: stereoisomer not certain
[1] = target: T1, OR10J5 (Homo sapiens) (UniProt Q8NHC4)
T1 sequence (whole entry): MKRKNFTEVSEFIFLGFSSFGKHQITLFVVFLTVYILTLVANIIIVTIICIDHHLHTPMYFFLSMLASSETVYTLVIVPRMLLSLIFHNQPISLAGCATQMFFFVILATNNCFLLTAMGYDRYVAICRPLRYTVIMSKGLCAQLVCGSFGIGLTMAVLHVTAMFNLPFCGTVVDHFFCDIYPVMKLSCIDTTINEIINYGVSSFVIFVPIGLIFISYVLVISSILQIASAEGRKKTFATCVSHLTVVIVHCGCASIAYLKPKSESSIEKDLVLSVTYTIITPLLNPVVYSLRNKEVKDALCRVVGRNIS
In short: (§1)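 Each entry records the cell line, G-protein, co-transfected protein and tags used. Methods varied with the source, often transient luciferase assays in mammalian cell lines. A receptor–molecule pair is called responsive (active) if the original authors judged its signal statistically different from baseline and non-responsive (inactive) otherwise.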

[2] = target: T2, OR10G2 (Homo sapiens) (UniProt Q8NGC3)
T2 sequence (whole entry): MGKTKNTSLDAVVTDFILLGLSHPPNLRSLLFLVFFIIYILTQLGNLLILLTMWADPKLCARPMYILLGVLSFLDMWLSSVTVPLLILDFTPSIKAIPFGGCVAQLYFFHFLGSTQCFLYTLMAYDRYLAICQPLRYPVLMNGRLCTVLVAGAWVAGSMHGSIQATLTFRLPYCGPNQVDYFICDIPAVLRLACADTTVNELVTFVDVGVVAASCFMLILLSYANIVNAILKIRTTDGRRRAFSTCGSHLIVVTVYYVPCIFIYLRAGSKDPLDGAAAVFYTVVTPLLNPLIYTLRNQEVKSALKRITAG
In short: as §1

[3] = target: T3, OR10G3 (Homo sapiens) (UniProt Q8NGC4)
T3 sequence (whole entry): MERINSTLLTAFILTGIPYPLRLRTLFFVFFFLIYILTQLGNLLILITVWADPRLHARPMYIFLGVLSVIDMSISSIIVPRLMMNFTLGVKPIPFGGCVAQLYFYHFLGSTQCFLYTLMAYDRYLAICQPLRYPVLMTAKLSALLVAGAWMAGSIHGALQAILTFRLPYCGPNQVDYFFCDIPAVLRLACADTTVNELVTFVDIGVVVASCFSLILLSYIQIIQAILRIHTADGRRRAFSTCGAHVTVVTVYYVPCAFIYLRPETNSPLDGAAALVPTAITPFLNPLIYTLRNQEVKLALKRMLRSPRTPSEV
In short: as §1

[4] = target: T4, OR10G4 (Homo sapiens) (UniProt Q8NGN3)
T4 sequence (whole entry): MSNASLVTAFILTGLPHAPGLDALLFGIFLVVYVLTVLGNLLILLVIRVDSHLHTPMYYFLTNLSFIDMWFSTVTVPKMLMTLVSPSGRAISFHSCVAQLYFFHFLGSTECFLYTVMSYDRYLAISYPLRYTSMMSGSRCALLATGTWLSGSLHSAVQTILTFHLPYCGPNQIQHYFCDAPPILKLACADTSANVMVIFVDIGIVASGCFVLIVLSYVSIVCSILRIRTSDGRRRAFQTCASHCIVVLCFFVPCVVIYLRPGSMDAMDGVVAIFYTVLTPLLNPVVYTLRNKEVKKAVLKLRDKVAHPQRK
In short: as §1

[5] = target: T5, OR10G6 (Homo sapiens) (UniProt Q8NH81)
T5 sequence (whole entry): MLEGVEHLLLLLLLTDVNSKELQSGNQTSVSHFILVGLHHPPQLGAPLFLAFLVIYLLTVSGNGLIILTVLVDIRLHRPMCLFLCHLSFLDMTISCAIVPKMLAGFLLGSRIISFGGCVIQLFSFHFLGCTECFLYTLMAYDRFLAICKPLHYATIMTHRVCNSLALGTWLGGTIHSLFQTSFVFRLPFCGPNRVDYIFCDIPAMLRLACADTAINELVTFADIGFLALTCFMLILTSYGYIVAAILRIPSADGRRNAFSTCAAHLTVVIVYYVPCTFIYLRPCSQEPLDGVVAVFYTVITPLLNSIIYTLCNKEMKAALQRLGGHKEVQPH
In short: as §1

[6] = target: T6, OR10G7 (Homo sapiens) (UniProt Q8NGN6)
T6 sequence (whole entry): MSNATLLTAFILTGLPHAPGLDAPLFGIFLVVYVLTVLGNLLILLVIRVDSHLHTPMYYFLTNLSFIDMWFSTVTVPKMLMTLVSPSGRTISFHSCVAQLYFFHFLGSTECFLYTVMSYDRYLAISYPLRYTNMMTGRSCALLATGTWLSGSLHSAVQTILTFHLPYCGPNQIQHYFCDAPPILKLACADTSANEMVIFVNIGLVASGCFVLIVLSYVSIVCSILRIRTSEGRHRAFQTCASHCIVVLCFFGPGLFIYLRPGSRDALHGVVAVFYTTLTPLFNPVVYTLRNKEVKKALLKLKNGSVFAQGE
In short: as §1

[7] = target: T7, OR10G8 (Homo sapiens) (UniProt Q8NGN5)
T7 sequence (whole entry): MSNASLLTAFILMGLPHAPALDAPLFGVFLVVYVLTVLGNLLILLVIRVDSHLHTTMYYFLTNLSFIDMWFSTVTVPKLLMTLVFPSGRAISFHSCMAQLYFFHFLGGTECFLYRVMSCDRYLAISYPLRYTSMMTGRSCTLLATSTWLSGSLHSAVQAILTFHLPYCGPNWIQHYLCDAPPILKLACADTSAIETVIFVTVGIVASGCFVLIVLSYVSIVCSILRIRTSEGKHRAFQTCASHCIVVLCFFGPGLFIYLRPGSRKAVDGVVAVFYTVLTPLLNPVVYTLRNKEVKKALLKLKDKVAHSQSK
In short: as §1

[8] = target: T8, OR10G9 (Homo sapiens) (UniProt Q8NGN4)
T8 sequence (whole entry): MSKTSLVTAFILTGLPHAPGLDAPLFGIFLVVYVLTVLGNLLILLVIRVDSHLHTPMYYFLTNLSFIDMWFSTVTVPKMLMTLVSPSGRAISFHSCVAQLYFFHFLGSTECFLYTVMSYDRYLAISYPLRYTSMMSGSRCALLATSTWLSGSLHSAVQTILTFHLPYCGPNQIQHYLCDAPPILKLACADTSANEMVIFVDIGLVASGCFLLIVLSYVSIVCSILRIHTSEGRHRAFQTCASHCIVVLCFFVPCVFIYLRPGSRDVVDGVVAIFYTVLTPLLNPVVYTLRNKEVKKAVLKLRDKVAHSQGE
In short: as §1

[9] = target: T9, OR10H1 (Homo sapiens) (UniProt Q9Y4A9)
T9 sequence (whole entry): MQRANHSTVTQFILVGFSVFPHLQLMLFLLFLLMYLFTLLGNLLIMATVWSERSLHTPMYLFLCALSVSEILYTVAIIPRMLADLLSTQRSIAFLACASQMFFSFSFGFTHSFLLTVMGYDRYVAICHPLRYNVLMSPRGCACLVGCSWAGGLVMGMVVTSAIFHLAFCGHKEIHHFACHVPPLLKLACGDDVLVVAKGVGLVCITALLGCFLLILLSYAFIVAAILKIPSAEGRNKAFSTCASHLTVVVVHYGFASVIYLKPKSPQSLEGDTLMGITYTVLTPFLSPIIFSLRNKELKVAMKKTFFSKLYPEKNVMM
In short: as §1

[10] = target: T10, OR10H2 (Homo sapiens) (UniProt O60403)
T10 sequence (whole entry): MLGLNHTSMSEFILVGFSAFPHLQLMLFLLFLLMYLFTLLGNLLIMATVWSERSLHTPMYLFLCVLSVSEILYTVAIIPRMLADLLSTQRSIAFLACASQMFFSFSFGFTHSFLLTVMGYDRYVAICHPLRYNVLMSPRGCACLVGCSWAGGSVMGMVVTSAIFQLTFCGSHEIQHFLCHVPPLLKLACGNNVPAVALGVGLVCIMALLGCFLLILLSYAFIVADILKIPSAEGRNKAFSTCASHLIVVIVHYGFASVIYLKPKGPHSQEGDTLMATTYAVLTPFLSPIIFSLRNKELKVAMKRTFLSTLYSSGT
In short: as §1

[11] = target: T11, OR10H3 (Homo sapiens) (UniProt O60404)
T11 sequence (whole entry): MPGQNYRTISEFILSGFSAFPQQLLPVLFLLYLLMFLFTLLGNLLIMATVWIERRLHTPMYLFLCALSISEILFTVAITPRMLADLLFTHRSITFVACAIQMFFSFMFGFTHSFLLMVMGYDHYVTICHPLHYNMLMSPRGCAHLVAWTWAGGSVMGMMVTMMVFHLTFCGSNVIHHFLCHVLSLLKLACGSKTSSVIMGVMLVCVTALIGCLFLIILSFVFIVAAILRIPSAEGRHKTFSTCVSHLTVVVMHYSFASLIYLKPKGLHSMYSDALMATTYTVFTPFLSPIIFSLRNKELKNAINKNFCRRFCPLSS
In short: as §1

[12] = target: T12, OR10H4 (Homo sapiens) (UniProt Q8NGA5)
T12 sequence (whole entry): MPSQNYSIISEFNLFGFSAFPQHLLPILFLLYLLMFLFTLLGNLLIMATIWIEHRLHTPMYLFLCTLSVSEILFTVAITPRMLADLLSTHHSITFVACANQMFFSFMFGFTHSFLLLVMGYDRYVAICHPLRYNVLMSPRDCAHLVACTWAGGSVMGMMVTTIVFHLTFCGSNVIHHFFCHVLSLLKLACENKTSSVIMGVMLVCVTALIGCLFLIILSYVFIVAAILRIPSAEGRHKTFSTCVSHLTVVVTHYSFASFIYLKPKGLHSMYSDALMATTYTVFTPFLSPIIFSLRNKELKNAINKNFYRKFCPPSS
In short: as §1

[13] = target: T13, OR10H5 (Homo sapiens) (UniProt Q8NGA6)
T13 sequence (whole entry): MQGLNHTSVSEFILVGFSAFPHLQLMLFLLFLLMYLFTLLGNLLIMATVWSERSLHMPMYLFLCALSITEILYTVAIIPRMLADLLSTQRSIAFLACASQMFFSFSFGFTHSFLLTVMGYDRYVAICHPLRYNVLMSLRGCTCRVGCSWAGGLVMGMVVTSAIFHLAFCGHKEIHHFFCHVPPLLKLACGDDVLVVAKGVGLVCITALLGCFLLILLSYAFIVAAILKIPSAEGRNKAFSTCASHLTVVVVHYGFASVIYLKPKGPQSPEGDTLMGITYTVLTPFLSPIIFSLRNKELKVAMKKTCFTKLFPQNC
In short: as §1

[14] = target: T14, OR10J1 (Homo sapiens) (UniProt P30954)
T14 sequence (whole entry): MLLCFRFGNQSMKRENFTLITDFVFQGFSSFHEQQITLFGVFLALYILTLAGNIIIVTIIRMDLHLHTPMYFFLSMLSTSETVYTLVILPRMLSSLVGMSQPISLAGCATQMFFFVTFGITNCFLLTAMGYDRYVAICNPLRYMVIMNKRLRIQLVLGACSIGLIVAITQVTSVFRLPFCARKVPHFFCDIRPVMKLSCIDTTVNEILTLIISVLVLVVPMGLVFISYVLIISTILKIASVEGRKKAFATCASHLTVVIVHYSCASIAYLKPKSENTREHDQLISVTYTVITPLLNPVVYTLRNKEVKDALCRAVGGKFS
In short: as §1

[15] = target: T15, OR10J3 (Homo sapiens) (UniProt Q5JRS4)
T15 sequence (whole entry): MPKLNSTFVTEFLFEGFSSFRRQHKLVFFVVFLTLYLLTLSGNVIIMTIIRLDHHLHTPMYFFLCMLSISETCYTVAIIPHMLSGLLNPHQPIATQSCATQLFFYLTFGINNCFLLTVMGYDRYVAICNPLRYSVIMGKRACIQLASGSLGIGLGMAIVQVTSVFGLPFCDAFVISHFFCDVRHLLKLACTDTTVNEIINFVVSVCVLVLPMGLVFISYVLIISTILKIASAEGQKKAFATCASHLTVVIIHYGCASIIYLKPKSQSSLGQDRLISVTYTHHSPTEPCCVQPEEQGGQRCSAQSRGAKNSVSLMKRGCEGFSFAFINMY
In short: as §1

[16] = target: T16, OR10K1 (Homo sapiens) (UniProt Q8NGX5)
T16 sequence (whole entry): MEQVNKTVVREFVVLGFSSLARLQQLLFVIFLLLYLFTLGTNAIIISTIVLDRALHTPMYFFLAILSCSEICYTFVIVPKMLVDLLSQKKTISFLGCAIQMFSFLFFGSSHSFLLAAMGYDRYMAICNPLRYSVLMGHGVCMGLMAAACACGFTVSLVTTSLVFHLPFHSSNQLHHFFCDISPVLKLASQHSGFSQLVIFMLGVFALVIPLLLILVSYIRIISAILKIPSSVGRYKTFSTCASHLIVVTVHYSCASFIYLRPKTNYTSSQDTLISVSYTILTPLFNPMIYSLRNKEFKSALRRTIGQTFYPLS
In short: as §1

[17] = target: T17, OR10K2 (Homo sapiens) (UniProt Q6IF99)
T17 sequence (whole entry): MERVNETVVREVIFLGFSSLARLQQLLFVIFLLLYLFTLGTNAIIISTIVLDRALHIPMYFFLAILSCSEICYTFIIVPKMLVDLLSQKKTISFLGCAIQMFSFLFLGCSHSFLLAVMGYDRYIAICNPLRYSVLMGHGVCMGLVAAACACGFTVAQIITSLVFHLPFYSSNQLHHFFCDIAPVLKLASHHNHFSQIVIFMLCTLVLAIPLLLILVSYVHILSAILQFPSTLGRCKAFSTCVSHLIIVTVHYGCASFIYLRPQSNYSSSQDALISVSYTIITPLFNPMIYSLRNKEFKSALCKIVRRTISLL
In short: as §1

[18] = target: T18, OR10P1 (Homo sapiens) (UniProt Q8NGE3)
T18 sequence (whole entry): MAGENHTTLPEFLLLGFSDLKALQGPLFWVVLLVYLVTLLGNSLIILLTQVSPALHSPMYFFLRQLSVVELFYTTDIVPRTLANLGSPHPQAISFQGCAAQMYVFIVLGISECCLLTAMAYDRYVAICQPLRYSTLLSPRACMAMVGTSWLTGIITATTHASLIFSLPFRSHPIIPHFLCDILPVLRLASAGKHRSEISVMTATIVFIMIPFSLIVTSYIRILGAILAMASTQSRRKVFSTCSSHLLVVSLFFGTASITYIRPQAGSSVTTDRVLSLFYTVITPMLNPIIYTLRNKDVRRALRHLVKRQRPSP
In short: as §1

[19] = target: T19, OR10Q1 (Homo sapiens) (UniProt Q8NGQ4)
T19 sequence (whole entry): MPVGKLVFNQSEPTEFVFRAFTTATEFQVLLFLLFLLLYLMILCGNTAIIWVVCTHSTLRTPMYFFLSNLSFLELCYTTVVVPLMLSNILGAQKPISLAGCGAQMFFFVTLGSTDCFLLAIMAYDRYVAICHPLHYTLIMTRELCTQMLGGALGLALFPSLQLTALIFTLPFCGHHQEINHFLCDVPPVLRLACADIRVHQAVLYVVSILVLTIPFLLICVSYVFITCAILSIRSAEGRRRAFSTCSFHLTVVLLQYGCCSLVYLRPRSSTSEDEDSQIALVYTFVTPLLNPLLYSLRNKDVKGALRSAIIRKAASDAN
In short: as §1

Measured: odorant receptor agonist call

COc1cc(C(=O)O)ccc1O
inactive: [1]

CC(CO)CS (configuration not stated)
inactive: all assays above

CCCCC(C)=O
inactive: [1]

CC(C)=CCCC(C)=CCO
inactive: [1]
